Data set [1] can be described thus: Toxicity against interferon gamma-stimulated human THP-1 monocyte cells co-cultured with human HT-29 cells assessed as reduction in cell viability at 100 uM incubated for 48 hrs by flow cytometry analysis. The following applies: thp-1, 48 h. The format is cell-based. Summed up:
(§1)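 HT-29 cells at 10^5/well seeded and grown 24 h. Medium then replaced with medium containing IFN-γ (10 ng/ml), 5 × 10^5 THP-1 cells/well and compound at 100 µM; DMSO used as control. After 48 h, THP-1 cells collected from supernatant and cancer cells by trypsinisation. Both fixed in 4% paraformaldehyde and counted by flow cytometry relative to control.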
(A flow cytometer gives signals particle by particle.)

For data set [2], the system named is HT-29. Briefly: Antiproliferative activity against human HT-29 cells assessed as reduction in IL-6 secretion at 100 uM incubated for 48 hrs by ELISA assay. The format is functional, cell-based. Summed up:
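HT-29 monocultures at 10^5 cells/well treated 48 h with compound at 100 µM in 500 µL growth medium. Media collected and secreted IL-6 measured with a human IL-6 ELISA kit.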
(In general: In an ELISA, binding on a coated surface is turned into a signal by an enzyme label.)

Data set [3] has as its system HT-29. Briefly: Antiproliferative activity against human HT-29 cells assessed as reduction in cell viability incubated for 48 hrs by MTT assay. It is filed as functional, cell-based. The settings on record: HT-29, 48 h. An outline of the steps: (§2)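 MTT dye-reduction assay. Cells at 5 × 10^3/well in DMEM with 10% FBS, treated with serial dilutions of compound (DMSO stocks) for 2 days at 37 °C, 5% CO2. MTT added for a further 3 h, formazan dissolved in DMSO, absorbance read at 550 nm. Viability expressed as % of untreated cells; IC50 determined graphically from three independent experiments.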
In general terms: Tetrazolium dyes change colour on reduction, which living cells bring about.

The next data set concerns A549. Briefly: Antiproliferative activity against human A549 cells assessed as reduction in cell viability incubated for 48 hrs by MTT assay. It is filed as functional, cell-based. The settings on record: A549, 48 h. An outline of the steps:
as §2

For another data set, the system named is MCF7. Briefly: Antiproliferative activity against human MCF7 cells assessed as reduction in cell viability incubated for 48 hrs by MTT assay. It is filed as functional, cell-based. The following applies: MCF7, 48 h. Summed up: as §2
Data set [4] in a line: Cytotoxicity against HEK293 cells assessed as reduction in cell viability incubated for 48 hrs by MTT assay. The following applies: human. The format is toxicity, cell-based. Summed up: as §2
The test system of data set [5] is HT-29. Description: Antiproliferative activity against human HT-29 cells assessed as relative PD-L1 protein expression in membrane at 100 uM incubated for 48 hrs by flow cytometry analysis relative to control. It is filed as functional.
The test system of data set [6] is HT-29. Description: Antiproliferative activity against human HT-29 cells assessed as relative PD-L1 protein expression in whole cell at 100 uM incubated for 48 hrs by flow cytometry analysis relative to control. It is filed as functional.
Data set [7] concerns HT-29. Description: Antiproliferative activity against human HT-29 cells assessed as relative c-Myc protein expression at 100 uM incubated for 48 hrs by flow cytometry analysis relative to control. It is filed as functional.
Data set [8] deals with HT-29. Briefly: Antiproliferative activity against human HT-29 cells assessed as relative VEGFR-2 protein expression in membrane at 100 uM incubated for 48 hrs by flow cytometry analysis relative to control. It is filed as functional.
The test system of data set [9] is HT-29. Description: Antiproliferative activity against human HT-29 cells assessed as relative VEGFR-2 protein expression in whole cell at 100 uM incubated for 48 hrs by flow cytometry analysis relative to control. It is filed as functional.
For data set [10], the system named is HT-29. Briefly: Immunomodulatory activity in human HT-29 cells co-cultured with interferon gamma-stimulated THP-1 cells assessed as cell viability at 100 uM incubated for 48 hrs by flow cytometry analysis relative to control. The settings on record: read-out: Activity. It is filed as functional. Summed up: as §1
Data set [11] relates to HT-29. Briefly: Immunomodulatory activity in human HT-29 cells co-cultured with interferon gamma-stimulated THP-1 cells assessed as relative CD-47 protein expression in membrane at 100 uM incubated for 48 hrs by flow cytometry analysis relative to control. The format is functional.
Data set [12] concerns HT-29. Description: Immunomodulatory activity in human HT-29 cells co-cultured with interferon gamma-stimulated THP-1 cells assessed as relative PD-L1 protein expression in membrane at 100 uM incubated for 48 hrs by flow cytometry analysis relative to control. It is filed as functional.
In data set [13] the test system is HT-29. Briefly: Immunomodulatory activity in human HT-29 cells co-cultured with interferon gamma-stimulated THP-1 cells assessed as IL-6 level at 100 uM incubated for 48 hrs by ELISA analysis (reference value: 192 +/- 16 pg/ml). The format is functional. Summed up:
(§3)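 HT-29 cells co-cultured with IFN-γ (10 ng/ml)-stimulated THP-1 cells and treated 48 h with compound at 100 µM. Culture media collected and IL-6 measured by human IL-6 ELISA, in pg/mL and as % of control. Mean of three experiments.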

For data set [14], the system named is HT-29. Briefly: Immunomodulatory activity in human HT-29 cells co-cultured with interferon gamma-stimulated THP-1 cells assessed as relative IL-6 level at 100 uM incubated for 48 hrs by ELISA analysis relative to control. The format is functional. An outline of the steps: as §3
In data set [15] the test system is HMEC-1. Briefly: Antiangiogenic activity in HMEC-1 cells assessed as inhibition of endothelial microtubes formation at 100 uM incubated for 24 hrs by matrigel based imaging analysis. It is filed as functional, cell-based. The settings on record: Homo sapiens. An outline of the steps: (§4)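 HMEC-1 cells at 2 × 10^4 cells/well seeded on Matrigel (10 mg/mL, gelled 30 min at 37 °C) in EGM-2MV medium with SingleQuots, allowed to attach 30 min at 37 °C. Compounds then added in medium; after 24 h at 37 °C, microtube formation/destruction evaluated from pictures.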

For data set [16], the system named is HMEC-1. Description: Antiangiogenic activity in HMEC-1 cells assessed as inhibition of endothelial microtubes formation at <75 uM incubated for 24 hrs by matrigel based imaging analysis. The format is functional, cell-based. The following applies: Homo sapiens. Summed up:
as §4

Data set [17] concerns HEK293. Briefly: Anti-vasculogenic activity against HEK293 cells assessed as disruption of tube-like structures at 100 uM incubated for 24 hrs by Matrigel based imaging analysis. The format is functional, cell-based. The settings on record: Homo sapiens. An outline of the steps: (§5)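 HEK-293 cells seeded at 5 × 10^4 cells/well on Matrigel (pre-incubated with medium 24 h at 37 °C), grown 24 h at 37 °C until tube-like structures form; compounds then added in medium and incubated a further 24 h at 37 °C. Disruption of preformed tube-like structures assessed by imaging.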

In data set [18] the test system is HEK293. Description: Anti-vasculogenic activity against HEK293 cells assessed as disruption of tube-like structures at <75 uM incubated for 24 hrs by Matrigel based imaging analysis. It is filed as functional, cell-based. The settings on record: Homo sapiens. Summed up: as §5
Data set [19] relates to HT-29. Description: Immunomodulatory activity in human HT-29 cells co-cultured with interferon gamma-stimulated THP-1 cells assessed as reduction in IL-6 level at 100 uM incubated for 48 hrs by ELISA analysis relative to control. More on the design: scale not given: the % may be the effect or the level left. It is filed as functional. An outline of the steps: as §3
For data set [20], the system named is HT-29. Briefly: Immunomodulatory activity in human HT-29 cells co-cultured with interferon gamma-stimulated THP-1 cells assessed as inhibition of cell growth at 100 uM incubated for 48 hrs by flow cytometry analysis relative to control. The format is functional. Summed up:
as §1

For data set [21], the system named is HT-29. Description: Immunomodulatory activity in human HT-29 cells co-cultured with interferon gamma-stimulated THP-1 cells assessed as inhibition of CD-47 protein expression at 100 uM incubated for 48 hrs by flow cytometry analysis relative to control. The format is functional.
For data set [22], the system named is HT-29. Briefly: Immunomodulatory activity in human HT-29 cells co-cultured with interferon gamma-stimulated THP-1 cells assessed as inhibition of PD-L1 protein expression in cell surface at 100 uM incubated for 48 hrs by flow cytometry analysis relative to control. It is filed as functional.

The structures appear in SMILES notation. The source made the active and inactive calls. The calls are words filed in the database; no cut-off is given here.

For orientation: IC50 means the concentration needed to halve the response being measured. For the compound `Nc1cccc(-c2nnn(Cc3cccc(Cl)c3)n2)c1`, the Activity entry in [1] was “Non-Toxic”; with HT-29 [5], greater than 100%; in the data set on HT-29 [6], 97%; in the data set with HT-29 [7], 76%; with HT-29 [8], 97%; in the data set with HT-29 [9], 99%. Moreover, the Activity is 95% with HT-29 [11]; 94% in the data set with HT-29 [12]; 6 pg/mL in the data set with HT-29 [13]; 3% in the data set on HT-29 [14]; greater than 95% in the data set with HT-29 [19]. Also, the outcome in the data set with HT-29 [2], with HMEC-1 [16] and with HEK293 [18] was inactive. Further, the IC50 in the data set on HT-29 [3] is 81 µM; in the data set with A549, greater than 100 µM; in the data set on MCF7 it was 88 µM. The IC50 at 48 h in [4] is greater than 100 µM. For the same compound, the viability at 100 µM in the data set with HT-29 [10] came to 48%. The outcome in the data set on HMEC-1 [15] and in the data set with HEK293 [17] was Active.
Usually inhibition stands for the percentage by which the read-out fell short of the control. On to `Nc1cccc(-c2nnn(Cc3ccc(Cl)cc3)n2)c1`, for which the Activity result is “Non-Toxic” in data set [1]; greater than 100% with HT-29 [5]; 99% in the data set with HT-29 [6]; 80% with HT-29 [7]; greater than 100% in the data set on HT-29 [8]; 96% in the data set with HT-29 [9]. Also, the Activity amounted to 93% in the data set with HT-29 [11]; 114% with HT-29 [12]; 11 pg/mL in the data set on HT-29 [13]; 6% in the data set on HT-29 [14]; 94% with HT-29 [19]. Further, the outcome in the data set on HT-29 [2], with HMEC-1 [16] and in the data set on HEK293 [18] was inactive. Moreover, the IC50 is 72 µM in the data set on HT-29 [3], greater than 100 µM in the data set on A549 and greater than 100 µM in the data set with MCF7. Further, the IC50 at 48 h in data set [4] worked out at 91 µM. Besides, the viability at 100 µM in the data set with HT-29 [10] was 22%. For the same compound, the inhibition at 100 µM in the data set on HT-29 [20] is greater than 70%. In addition, the result in the data set on HMEC-1 [15] and with HEK293 [17] was Active.
For `Nc1cccc(-c2nnn(Cc3cccc(Br)c3)n2)c1`, the Activity result in data set [1] is “Non-Toxic”; in the data set on HT-29 [5], 66%; in the data set with HT-29 [6], greater than 100%; in the data set with HT-29 [7] it was 83%; in the data set on HT-29 [8], greater than 100%; in the data set with HT-29 [9], greater than 100%. The Activity with HT-29 [12] is reported as 64%. Moreover, the viability at 100 µM in the data set with HT-29 [10] was 19%. The figures for the inhibition at 100 µM in the data set with HT-29 [20], with HT-29 [21] and in the data set with HT-29 [22] were greater than 70%, greater than 30% and 70%, respectively. Also, the outcome with HMEC-1 [15] and with HEK293 [17] was Active. Moreover, the outcome in the data set with HMEC-1 [16] and in the data set with HEK293 [18] was inactive.
In the case of `Nc1cccc(-c2nnn(Cc3ccccc3Cl)n2)c1`, the Activity entry is on record as “Non-Toxic” in data set [1]; 95% in the data set with HT-29 [5]; greater than 100% with HT-29 [6]; greater than 100% in the data set on HT-29 [7]; 96% with HT-29 [8]; 92% in the data set on HT-29 [9]. Further, the Activity in the data set with HT-29 [11] was 86%; in the data set with HT-29 [12], 93%; in the data set on HT-29 [13] it was 6 pg/mL; in the data set with HT-29 [14], 3%; in the data set with HT-29 [19], greater than 95%. Further, the result in the data set on HT-29 [2], in the data set on HMEC-1 [16] and with HEK293 [18] was inactive. For the same compound, the viability at 100 µM in the data set on HT-29 [10] turned out to be 61%. The outcome in the data set with HMEC-1 [15] and in the data set with HEK293 [17] was Active.

The values are drawn from ChEMBL document CHEMBL5390247, “Aryl azoles based scaffolds for disrupting tumor microenvironment” (Bioorg Med Chem, 2023).
